# Hsp70 act: Hsp70 transcriptional activation, primary screen | HeLa Hsp70 promoter luciferase reporter, luminescence; scaled: vehicle 0, proteasome-inhibitor control 100% | activation, % at 10 µM | 200,000 compounds, 0.04% hits | AID 1203;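 active = activation above the mean across all tested compounds plus 3 SD, cutoff set per campaign, cut at about 5.5% in these data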;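 also: 100% = MG132 at 30 µM as the positive control and 0% = DMSO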
# PERK inh: human PERK inhibition, primary cell-based screen | 220,000 compounds, 0.17% hits | inhibition, % at 5.6 µM | Q9NZJ5 | CHO PERK-DD fusion, SEAP luminescence translation reporter;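 active = inhibition above the mean inhibition of all tested compounds plus 3 SD, set separately per screening campaign, cut at about 2.9% in these data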;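 also: PERK kinase domain activated by AP20187 dimerizer at 100 nM; 0% = DMSO with dimerizer and 100% = rapamycin at 8.4 µM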
# STAT3 act: activators of IL-6 induced STAT3 signaling. 190,000 compounds, 0.91% hits. activation (% of control), % at 5.6 µM. U3A cells, IL-6 STAT3-luciferase reporter, luminescence; 100% = signal with IL-6 EC80 alone;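 active = activation above the screen-wide mean of compound activation plus 3 SD, cut at about 130% in these data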;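 also: 0% = background luminescence of wells with medium and substrate only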
#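 Material: human STAT1-deficient U3A cells with stable STAT3-luciferase reporter / Probe or stimulus: IL-6 stimulus at 33 ng/mL final / Schedule: 1 h compound pre-exposure, 6 h IL-6 stimulation, 37 °C / Technique: luminescence / Read-out basis: percent of IL-6-only median luminescence / Control set: IL-6-only high control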
# PolyA inhibitor: inhibitors of polyadenylation in S. cerevisiae; S. cerevisiae SKY197-pL101 polyadenylation reporter, beta-gal luminescence; efflux-impaired pdr1/pdr3 knockout yeast; score 100 = 6 SD above DMSO; activity score, % at 12 µM; 300,000 compounds, 0.02% hits; AID 1875;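 active = lowest replicate activity score at least 50, where 100 means six control SD above control mean; inconclusive = lowest score under 50 but half or more replicates reach 50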;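 also: yeast exposed to compound for 9 h at 30 °C; higher score means more reporter readthrough which indicates perturbed polyadenylation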
# HSF1 inhib: HSF1 inhibition; NIH3T3-HGL HSE-luciferase, MG132-induced, luminescence 8 h; active compounds read low; activity change, negative = inhibition, % at 7.5 µM (by protocol); 300,000 compounds, 0.77% hits; AID 2098;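 active = more than half of replicate wells show activity change below -50%, luminescence cut by over half; inconclusive = some wells, but at most half, below -50%; inactive = no replicate well below -50%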;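 also: luciferase reports HSF-1 transcriptional activity via heat shock element; 0% = median of DMSO wells and -100% = zero luminescence signal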
# AHR activator: activators of human aryl hydrocarbon receptor | P35869 | activation, % at 5 µM | AID 2796 | AHR-responsive luciferase reporter cells, luminescence | 320,000 compounds, 2.5% hits; in the data active = activation above about 47%;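 also: 0% = vehicle wells and 100% = reference agonist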
# An asterisk follows results filed as active; ? = inconclusive; . = not tested or not shown. An excerpt weighted towards active compounds, which were near 3.6% of everything screened.
SMILES,Hsp70 act,PERK inh,STAT3 act,PolyA inhibitor,HSF1 inhib,AHR activator
COc1ccc(CN2CCNC(=O)C2CC(=O)N(C)Cc2ccon2)c(F)c1 (configuration not stated),.,.,.,-9,0,-2
COCCn1c(SCC(=O)NCC2CCCO2)nc2c([nH]c3ccccc32)c1=O (configuration not stated),.,.,.,16,-7,59*
CC1(C)CC(=O)C2=C(C1)Nc1ccccc1NC2c1ccc([N+](=O)[O-])cc1 (configuration not stated),.,.,.,2,1,-2
CC(C)n1c(/C=C/c2ccccc2)nc2ccccc21,0,1,91,-6,79,57*
Oc1c(CNc2ccccc2)cc(COCc2ccccc2)c2cccnc12,.,.,.,.,.,1
CN(C)/C=C1/C(=O)N(c2ccc([N+](=O)[O-])cc2)N=C1c1ccccc1,0,0,110,-34,35,12
Cc1ccccc1COC(=O)CCC1=NS(=O)(=O)c2ccccc2N1,.,.,.,-4,3,3
CCN(CC)c1ccc(/C=N/NC(=O)Nc2nonc2N)cc1,0,1,119,-3,6,67*
O=S(=O)(Nc1nccs1)c1ccc(NS(=O)(=O)c2c(F)cc(F)c(Cl)c2F)cc1,.,.,.,.,.,-1
Cc1ccc(CNc2nc3ccccc3s2)s1,0,0,40,-22,-3,68*
COc1ccccc1NC(=O)C(C)Sc1nc(-c2ccccc2)cn1N (configuration not stated),.,.,.,.,.,5
CCCCCCCCCCOC(=O)C[N+](C)(C)C/C=C(/C)Cl,0,1,101,6,-7,-2
COCCSc1ccccc1C(=O)NCc1ccco1,0,1,98,-4,-4,-1
CC[C@@]12C(=O)N(c3cccc(Cl)c3)C(=O)N1[C@H](c1ccc(Br)cc1)[C@@H]1C(=O)N(C(C)(C)C)C(=O)[C@@H]12,.,.,.,-6,10,2
O=C1c2ccccc2C(Nc2ccc3c(c2)OCCO3)N1Cc1ccc2c(c1)OCO2 (configuration not stated),0,-1,108,12,-64*,5
COc1ccc(Cn2nnnc2C(c2ccccc2Cl)N2CCC(C(N)=O)CC2)cc1 (configuration not stated),0,0,102,4,-51*,4
COc1cc(C2C(C(=O)c3ccc(C)o3)=C(O)C(=O)N2CCN2CCOCC2)ccc1OCCC(C)C (configuration not stated),.,.,.,-19,1,.
Cc1ccc(Cn2nc(C)c(/C=N/NC(=O)c3cccnc3)c2C)cc1,0,1,96,-1,-2,32
COCCn1c(=NC(=O)c2ccc(S(=O)(=O)N3CCc4ccccc4C3)cc2)sc2cc(S(N)(=O)=O)ccc21,0,-1,135*,11,4,0
CCOc1ccccc1NC(=O)C(NCC1(N2CCCCC2)CCCCC1)c1ccccc1 (configuration not stated),0,0,100,-3,0,1
Cn1nc(C(=O)NCCc2ccc(S(N)(=O)=O)cc2)c2ccccc2c1=O,.,2,.,-6,-6,-2
Cc1cc(NC(=O)Nc2cccc(C)c2C)no1,0,0,82,1,3,52*
Clc1cccc(-c2ccc(CNCCCN3CCOCC3)o2)c1,0,2,100,-5,24,4
COc1ccccc1NC(=O)Cn1cnc2c1c(=O)n(C)c(=O)n2C,0,-1,101,-1,0,2
COC(=O)c1ccc(N=Nc2c(C)[nH]n(-c3ccccc3)c2=O)cc1,.,.,.,-4,-6,78*
SMILES,Hsp70 act,PERK inh,STAT3 act,PolyA inhibitor,HSF1 inhib,AHR activator
CNC(=S)N/N=C/c1c2ccccc2c(Cl)c2ccccc12,.,.,.,-36,1,48*
COc1ccc(-c2cc3nc(C)cc(N4CC(C)CC(C)C4)n3n2)cc1 (configuration not stated),0,0,94,0,.,50*
Cc1cc(C)c(O)c(-c2n[nH]c3c2C(c2cccc(O)c2)N(Cc2ccco2)C3=O)c1 (configuration not stated),.,0,.,-3,33,65*
Cc1cccc(CN2CCNC2=O)c1,0,1,96,.,-71*,1
CN(C)C(=O)OCC1COc2ccccc2O1 (configuration not stated),.,2,.,11,9,-3
Cc1cc2nc(C3CCN(Cc4nnnn4Cc4ccccc4)CC3)[nH]c2cc1C,0,-1,87,5,15,54*
Oc1ccc(Cl)cc1CNCC1CCCCC1,.,.,.,.,.,2
CCOc1ccc2nc(NCCNC(=S)NCCCN(C)C)c(C#N)cc2c1,0,3.0*,109,19,-5,8
O=C(O)c1cc(Cl)c(Cl)cc1C(=O)NCc1ccco1,.,.,.,23,7,-2
COc1ccc(-c2nn(-c3ccccc3)cc2/C=N/NC(N)=S)cc1OC,0,-1,98,19,-4,17
CCN1CCN(c2cc(C)c3cc(NC(=S)N4CCCC(C)C4)ccc3n2)CC1 (configuration not stated),0,0,67,-4,-79*,3
Cc1ccc(C#N)c(SCC(=O)Nc2nccs2)n1,0,0,93,2,-1,63*
Cn1nc(C(F)(F)F)c(C(=O)Nc2ccc(C(F)(F)F)cc2)c1Cl,0,0,84,-23,9,-3
Nc1ccc(N=Nc2ccccc2O)c(N)c1,.,.,.,8,-1,72*
O=C(CCCSc1nc2ccccc2s1)NCc1ccc2c(c1)OCO2,0,0,111,-13,2,50*
Cc1ccc(C)c2sc(N)nc12,0,0,89,-19,1,2
Cc1cc(C(F)(F)F)nc(NCc2ccc(F)cc2)n1,0,1,111,-9,-5,4
CC1CC(C)CN(C(=O)c2ccc(CSc3nc4ccncc4[nH]3)cc2)C1 (configuration not stated),0,0,90,2,-67*,0
CCCNC(=O)c1ccc2c(=O)c(O)c(C)[nH]c2c1,.,.,.,16,-7,3
CCc1cccc(NC(=O)CSc2nnc(Cc3ccc(OC)cc3)c(=O)[nH]2)c1,.,.,.,?,1,3
CCCc1cc2c(=O)c(-c3ccccn3)c(C)oc2cc1O,0,0,116,3,-8,65*
Cc1ccc(-c2nnn3c2nc(NCCc2ccc(S(N)(=O)=O)cc2)c2ccccc23)cc1,0,0,123,15,-37,37
Cc1c(C(=O)N2CCOCC2)sc(NC(=O)c2ccccc2F)c1C#N,.,.,.,18,1,4
Cc1cc(C)c(S(=O)(=O)N2CCCC(C(=O)NC3CC3)C2)c(C)c1 (configuration not stated),.,.,.,-14,5,2
COc1cc2c(cc1NC(=O)CSc1cccc[n+]1[O-])oc1ccccc12,0,0,104,-19,-7,80*
